Results published in ChEMBL document CHEMBL1138050, “Furan-2-ylmethylene thiazolidinediones as novel, potent, and selective inhibitors of phosphoinositide 3-kinase gamma” (J Med Chem, 2006).

How the values were obtained:
[1] = molecular target: Phosphatidylinositol 4,5-bisphosphate 3-kinase catalytic subunit beta isoform (Homo sapiens, UniProt P42338); assay: Inhibition of human PI3Kbeta
[2] = molecular target: Dual specificity mitogen-activated protein kinase kinase 1 (Homo sapiens) (UniProt Q02750); assay: Residual activity at human MEK1 at 10 uM in presence of 10 uM ATP relative to control
Procedure, shortened: (§1)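 Single-concentration counter-screen across a panel of 80 Ser/Thr and Tyr protein kinases. Compound was tested at 10 µM with ATP at 10 µM. Activity remaining in each kinase is expressed relative to control.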

[3] = molecular target: RAC-beta serine/threonine-protein kinase (Homo sapiens) (UniProt P31751); assay: Residual activity at human PKBbeta at 10 uM in presence of 10 uM ATP relative to control; procedure, shortened: as §1
[4] = Cmax in rat at 10 mg/kg, iv; assay type: ADME, organism-based; design: dose 10 mg/kg, route intravenous; conditions: in vivo
Procedure, shortened: (§2)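 Rats given a single 10 mg/kg dose, intravenously or orally. The compound was given as its potassium salt, prepared with KOH in THF/water, for the in vivo work.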

[5] = AUC in rat at 10 mg/kg, iv; assay type: ADME, organism-based; design: dose 10 mg/kg, route intravenous; conditions: plasma; procedure, shortened: as §2
[6] = Half life in rat at 10 mg/kg, po; assay type: ADME, organism-based; design: dose 10 mg/kg, route oral; conditions: in vivo; procedure, shortened: as §2
[7] = molecular target: Ribosomal protein S6 kinase alpha-1 (Homo sapiens) (UniProt Q15418); assay: Residual activity at human Rsk1 at 10 uM in presence of 10 uM ATP relative to control; procedure, shortened: as §1
[8] = molecular target: Tyrosine-protein kinase ABL2 (Mus musculus) (UniProt Q4JIM5); assay: Residual activity at mouse Arg at 10 uM in presence of 10 uM ATP relative to control; procedure, shortened: as §1
[9] = molecular target: Mitogen-activated protein kinase 14 (Homo sapiens) (UniProt Q16539); assay: Residual activity at human SAPK2a at 10 uM in presence of 10 uM ATP relative to control; procedure, shortened: as §1
[10] = molecular target: Serine/threonine-protein kinase Chk1 (Homo sapiens) (UniProt O14757); assay: Residual activity at human Chk1 at 10 uM in presence of 10 uM ATP relative to control
Procedure, shortened: (§3)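 Panel of Ser/Thr and Tyr protein kinases, each tested with 10 µM compound in the presence of 10 µM ATP; activity expressed relative to control.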

[11] = molecular target: Tyrosine-protein kinase ZAP-70 (Homo sapiens) (UniProt P43403); assay: Residual activity at human ZAP70 at 10 uM in presence of 10 uM ATP relative to control; procedure, shortened: as §1
[12] = system: Rattus norvegicus; assay: Half life in rat at 10 mg/kg, iv; assay type: ADME, organism-based; design: dose 10 mg/kg, route intravenous; conditions: in vivo; procedure, shortened: as §2
[13] = molecular target: Tyrosine-protein kinase Lyn (Homo sapiens) (UniProt P07948); assay: Residual activity at human Lyn at 10 uM in presence of 10 uM ATP relative to control; procedure, shortened: as §1
[14] = molecular target: Tyrosine-protein kinase Yes (Homo sapiens) (UniProt P07947); assay: Inhibition of human Yes at 10 uM in presence of 10 uM ATP relative to control; design: scale not given: the % may be the effect or the level left; procedure, shortened: as §3
[15] = molecular target: Inhibitor of nuclear factor kappa-B kinase subunit beta (Homo sapiens) (UniProt O14920); assay: Residual activity at human IKK-beta at 10 uM in presence of 10 uM ATP relative to control; procedure, shortened: as §3
[16] = molecular target: Serine/threonine-protein kinase PAK 2 (Homo sapiens) (UniProt Q13177); assay: Residual activity at human PAK2 at 10 uM in presence of 10 uM ATP relative to control; procedure, shortened: as §1
[17] = molecular target: Insulin receptor (Homo sapiens) (UniProt P06213); assay: Residual activity at human IR at 10 uM in presence of 10 uM ATP relative to control; procedure, shortened: as §3
[18] = system: Monocyte; assay: Inhibition of MCP1-induced chemotaxis of mouse primary monocytes; assay type: functional, cell-based
Procedure, shortened: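 Cells were starved and pretreated with inhibitor or DMSO, then chemotaxis was induced with MCP-1 (10^-9 M). Primary mouse monocytes: 10^7 5-day bone-marrow-derived monocytes in medium with 0.5% BSA and compound, placed in the upper chamber of a 5 µm transwell. MCP-1 plus compound in the lower chamber. After 3 h at 37 °C, 5% CO2, cells in the lower chamber were counted. IC50.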

[19] = molecular target: Dual specificity mitogen-activated protein kinase kinase 6 (Homo sapiens) (UniProt P52564); assay: Residual activity at human MKK6 at 10 uM in presence of 10 uM ATP relative to control; procedure, shortened: as §1
[20] = molecular target: Receptor-type tyrosine-protein kinase FLT3 (Homo sapiens) (UniProt P36888); assay: Residual activity at human Flt3 at 10 uM in presence of 10 uM ATP relative to control; procedure, shortened: as §3
[21] = molecular target: Serine/threonine-protein kinase N2 (Homo sapiens) (UniProt Q16513); assay: Residual activity at human PRK2 at 10 uM in presence of 10 uM ATP relative to control; procedure, shortened: as §1
[22] = AUC in rat at 10 mg/kg, po; assay type: ADME, organism-based; design: dose 10 mg/kg, route oral; conditions: plasma; procedure, shortened: as §2
[23] = molecular target: Ribosomal protein S6 kinase alpha-3 (Homo sapiens) (UniProt P51812); assay: Residual activity at human Rsk3 at 10 uM in presence of 10 uM ATP relative to control; procedure, shortened: as §1
[24] = molecular target: CDK3/cyclin E (Homo sapiens) (UniProt P24864+O96020+Q00526); assay: Residual activity at human CDK3/CyclinE at 10 uM in presence of 10 uM ATP relative to control; assay type: protein-complex assay; procedure, shortened: as §3
[25] = system: THP-1; assay: Inhibition of CSF-1-induced PKB/Akt phosphorylation in THP1 cells; conditions: Homo sapiens
[26] = molecular target: Calcium/calmodulin-dependent protein kinase type IV (Homo sapiens) (UniProt Q16566); assay: Residual activity at human CaMK4 at 10 uM in presence of 10 uM ATP relative to control; procedure, shortened: as §3
[27] = molecular target: Cytoplasmic tyrosine-protein kinase BMX (Homo sapiens) (UniProt P51813); assay: Residual activity at human Bmx at 10 uM in presence of 10 uM ATP relative to control; procedure, shortened: as §3
[28] = molecular target: Protein kinase C alpha type (Homo sapiens) (UniProt P17252); assay: Residual activity at human PKCalpha at 10 uM in presence of 10 uM ATP relative to control; procedure, shortened: as §1
[29] = molecular target: Protein kinase C theta type (Homo sapiens) (UniProt Q04759); assay: Residual activity at human PKCtheta at 10 uM in presence of 10 uM ATP relative to control; procedure, shortened: as §1
[30] = molecular target: Tyrosine-protein kinase Lck (Homo sapiens) (UniProt P06239); assay: Residual activity at human Lck at 10 uM in presence of 10 uM ATP relative to control; procedure, shortened: as §1
[31] = molecular target: RAC-gamma serine/threonine-protein kinase (Homo sapiens) (UniProt Q9Y243); assay: Residual activity at human PKBgamma at 10 uM in presence of 10 uM ATP relative to control; procedure, shortened: as §1
[32] = molecular target: Ribosomal protein S6 kinase alpha-2 (Homo sapiens) (UniProt Q15349); assay: Residual activity at human Rsk2 at 10 uM in presence of 10 uM ATP relative to control; procedure, shortened: as §1
[33] = molecular target: Serine/threonine-protein kinase D2 (Homo sapiens) (UniProt Q9BZL6); assay: Residual activity at human PKD2 at 10 uM in presence of 10 uM ATP relative to control; procedure, shortened: as §1

Chain of Dual specificity mitogen-activated protein kinase kinase 1 (Homo sapiens) (Q02750 whole entry): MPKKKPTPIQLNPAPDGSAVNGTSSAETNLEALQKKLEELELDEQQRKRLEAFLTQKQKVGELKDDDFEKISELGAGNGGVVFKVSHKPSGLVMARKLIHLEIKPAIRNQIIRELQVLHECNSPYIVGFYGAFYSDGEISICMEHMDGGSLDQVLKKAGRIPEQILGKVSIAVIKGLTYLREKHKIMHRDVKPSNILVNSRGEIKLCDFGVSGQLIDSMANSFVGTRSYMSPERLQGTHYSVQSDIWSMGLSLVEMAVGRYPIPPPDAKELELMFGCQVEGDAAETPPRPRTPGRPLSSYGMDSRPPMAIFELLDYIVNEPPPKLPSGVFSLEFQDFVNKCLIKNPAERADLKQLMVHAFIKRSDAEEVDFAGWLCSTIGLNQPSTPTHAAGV
Chain of Mitogen-activated protein kinase 14 (Homo sapiens) (Q16539 whole entry): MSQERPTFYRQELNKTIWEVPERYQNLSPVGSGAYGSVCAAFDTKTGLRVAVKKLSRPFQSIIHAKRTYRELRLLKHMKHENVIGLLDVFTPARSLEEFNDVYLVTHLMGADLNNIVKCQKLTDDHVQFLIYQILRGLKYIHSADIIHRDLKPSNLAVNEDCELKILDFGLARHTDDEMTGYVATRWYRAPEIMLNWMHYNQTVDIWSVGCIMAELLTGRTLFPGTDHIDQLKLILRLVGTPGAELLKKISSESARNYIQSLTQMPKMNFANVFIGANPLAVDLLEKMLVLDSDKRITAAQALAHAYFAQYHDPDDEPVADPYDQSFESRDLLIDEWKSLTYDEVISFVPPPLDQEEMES
Chain of CDK3/cyclin E (Homo sapiens) (O96020 whole entry, looked up): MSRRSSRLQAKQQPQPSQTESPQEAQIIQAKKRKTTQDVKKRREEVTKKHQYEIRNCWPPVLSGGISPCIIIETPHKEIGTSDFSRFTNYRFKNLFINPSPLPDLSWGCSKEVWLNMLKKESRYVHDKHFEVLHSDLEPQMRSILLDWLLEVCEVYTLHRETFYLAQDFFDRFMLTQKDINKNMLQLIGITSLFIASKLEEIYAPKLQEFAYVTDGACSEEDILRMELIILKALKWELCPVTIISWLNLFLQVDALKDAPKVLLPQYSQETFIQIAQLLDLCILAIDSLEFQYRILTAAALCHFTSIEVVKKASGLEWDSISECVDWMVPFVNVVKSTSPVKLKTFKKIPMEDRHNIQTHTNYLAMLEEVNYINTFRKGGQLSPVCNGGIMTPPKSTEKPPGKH
Chain of CDK3/cyclin E (Homo sapiens) (P24864 whole entry, looked up): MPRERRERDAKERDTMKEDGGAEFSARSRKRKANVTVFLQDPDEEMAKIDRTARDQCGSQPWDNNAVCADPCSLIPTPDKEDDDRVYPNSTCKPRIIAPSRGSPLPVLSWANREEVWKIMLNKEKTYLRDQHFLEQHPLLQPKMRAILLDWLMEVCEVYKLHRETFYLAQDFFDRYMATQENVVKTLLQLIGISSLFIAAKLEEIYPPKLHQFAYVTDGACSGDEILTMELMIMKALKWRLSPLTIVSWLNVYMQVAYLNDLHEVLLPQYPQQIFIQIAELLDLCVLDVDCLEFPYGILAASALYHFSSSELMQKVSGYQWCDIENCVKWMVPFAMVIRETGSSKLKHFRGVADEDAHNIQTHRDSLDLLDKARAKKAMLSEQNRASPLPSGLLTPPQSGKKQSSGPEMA
Chain of CDK3/cyclin E (Homo sapiens) (Q00526 whole entry, looked up): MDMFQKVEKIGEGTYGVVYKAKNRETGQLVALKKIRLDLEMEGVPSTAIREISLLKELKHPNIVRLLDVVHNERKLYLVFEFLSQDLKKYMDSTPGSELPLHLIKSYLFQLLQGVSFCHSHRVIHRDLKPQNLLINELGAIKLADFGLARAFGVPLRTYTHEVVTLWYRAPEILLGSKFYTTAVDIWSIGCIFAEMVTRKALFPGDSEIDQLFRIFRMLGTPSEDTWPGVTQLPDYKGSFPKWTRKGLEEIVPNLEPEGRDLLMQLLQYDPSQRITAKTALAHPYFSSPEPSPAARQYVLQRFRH
Chain of Tyrosine-protein kinase Yes (Homo sapiens) (P07947 2-543 limits assumed): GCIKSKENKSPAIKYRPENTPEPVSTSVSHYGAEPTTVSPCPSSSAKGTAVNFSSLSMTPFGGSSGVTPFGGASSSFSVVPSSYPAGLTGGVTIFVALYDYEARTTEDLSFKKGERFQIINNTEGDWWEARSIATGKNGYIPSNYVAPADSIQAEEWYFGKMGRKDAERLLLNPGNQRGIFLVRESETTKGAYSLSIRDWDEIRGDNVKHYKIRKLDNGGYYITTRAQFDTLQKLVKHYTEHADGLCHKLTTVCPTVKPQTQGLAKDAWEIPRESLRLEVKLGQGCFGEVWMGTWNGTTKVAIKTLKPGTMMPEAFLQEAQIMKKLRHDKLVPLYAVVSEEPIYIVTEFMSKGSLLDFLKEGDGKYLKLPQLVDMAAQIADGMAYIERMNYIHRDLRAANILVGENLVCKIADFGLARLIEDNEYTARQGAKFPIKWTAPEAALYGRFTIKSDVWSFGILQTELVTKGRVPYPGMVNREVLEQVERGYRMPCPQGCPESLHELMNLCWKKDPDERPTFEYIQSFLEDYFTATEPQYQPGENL
Chain of Tyrosine-protein kinase ABL2 (Mus musculus) (Q4JIM5 whole entry): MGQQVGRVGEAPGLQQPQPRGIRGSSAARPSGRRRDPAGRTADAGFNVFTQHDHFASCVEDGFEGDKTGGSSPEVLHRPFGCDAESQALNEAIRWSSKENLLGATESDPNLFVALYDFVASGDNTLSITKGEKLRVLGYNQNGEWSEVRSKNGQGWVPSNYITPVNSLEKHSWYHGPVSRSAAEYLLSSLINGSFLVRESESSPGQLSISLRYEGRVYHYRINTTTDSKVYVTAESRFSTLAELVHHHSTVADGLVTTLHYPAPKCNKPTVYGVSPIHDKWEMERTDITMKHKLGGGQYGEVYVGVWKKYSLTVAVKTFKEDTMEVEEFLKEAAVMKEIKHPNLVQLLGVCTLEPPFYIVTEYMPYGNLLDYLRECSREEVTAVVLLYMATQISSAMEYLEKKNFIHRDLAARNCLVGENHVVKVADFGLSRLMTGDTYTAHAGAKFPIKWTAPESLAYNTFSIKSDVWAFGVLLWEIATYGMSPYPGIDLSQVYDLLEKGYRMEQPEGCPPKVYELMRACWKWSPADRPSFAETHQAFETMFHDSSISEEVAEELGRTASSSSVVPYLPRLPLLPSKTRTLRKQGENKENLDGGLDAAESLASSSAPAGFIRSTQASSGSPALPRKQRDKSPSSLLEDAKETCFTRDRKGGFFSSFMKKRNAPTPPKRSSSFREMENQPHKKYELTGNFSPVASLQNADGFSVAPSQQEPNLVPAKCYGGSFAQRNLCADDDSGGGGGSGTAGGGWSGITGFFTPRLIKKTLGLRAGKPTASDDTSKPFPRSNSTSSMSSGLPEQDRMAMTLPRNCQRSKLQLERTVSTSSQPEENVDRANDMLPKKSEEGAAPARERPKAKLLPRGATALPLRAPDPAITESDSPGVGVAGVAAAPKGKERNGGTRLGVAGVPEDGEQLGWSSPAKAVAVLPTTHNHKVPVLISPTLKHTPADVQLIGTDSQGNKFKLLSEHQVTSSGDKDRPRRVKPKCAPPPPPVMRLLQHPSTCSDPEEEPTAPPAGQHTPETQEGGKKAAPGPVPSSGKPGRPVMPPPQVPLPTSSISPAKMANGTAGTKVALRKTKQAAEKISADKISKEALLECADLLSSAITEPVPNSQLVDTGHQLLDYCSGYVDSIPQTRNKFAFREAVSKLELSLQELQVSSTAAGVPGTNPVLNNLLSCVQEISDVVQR
Chain of Cytoplasmic tyrosine-protein kinase BMX (Homo sapiens) (P51813 whole entry): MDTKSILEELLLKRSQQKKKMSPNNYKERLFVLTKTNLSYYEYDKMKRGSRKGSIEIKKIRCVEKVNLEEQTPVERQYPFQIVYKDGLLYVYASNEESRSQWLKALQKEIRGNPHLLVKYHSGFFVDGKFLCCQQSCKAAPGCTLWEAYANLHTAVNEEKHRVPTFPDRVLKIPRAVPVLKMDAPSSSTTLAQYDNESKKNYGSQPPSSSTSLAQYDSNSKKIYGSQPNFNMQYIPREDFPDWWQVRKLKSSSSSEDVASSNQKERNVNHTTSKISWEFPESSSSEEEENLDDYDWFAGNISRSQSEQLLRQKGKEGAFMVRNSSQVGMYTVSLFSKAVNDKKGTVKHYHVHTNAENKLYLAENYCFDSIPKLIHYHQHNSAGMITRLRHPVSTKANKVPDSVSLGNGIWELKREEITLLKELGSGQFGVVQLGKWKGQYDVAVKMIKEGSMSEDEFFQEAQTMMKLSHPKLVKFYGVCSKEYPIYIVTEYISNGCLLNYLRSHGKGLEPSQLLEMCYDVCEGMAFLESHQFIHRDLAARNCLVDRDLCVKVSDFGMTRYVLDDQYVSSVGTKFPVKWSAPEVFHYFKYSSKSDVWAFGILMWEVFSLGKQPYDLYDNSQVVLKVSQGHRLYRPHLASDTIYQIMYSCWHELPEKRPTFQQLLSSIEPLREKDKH

IC50 [1]: 20 µM
Activity [2]: 96%
Activity [3]: 103%
Cmax [4]: 11400 ng/mL
AUC [5]: 4400 ng·h/mL
half-life [6]: 1 h
Activity [7]: 104%
Activity [8]: 85%
Activity [9]: 84%
Activity [10]: 94%
Activity [11]: 159%
T1/2 [12]: 0.65 h
Activity [13]: 101%
Activity [14]: 99%
Activity [15]: 89%
Activity [16]: 178%
Activity [17]: 90%
IC50 [18]: 52 µM
Activity [19]: 105%
Activity [20]: 93%
Activity [21]: 95%
AUC [22]: 847 ng·h/mL
Activity [23]: 73%
Activity [24]: 117%
IC50 [25]: 4.73 µM
Activity [26]: 111%
Activity [27]: 102%
Activity [28]: 98%
Activity [29]: 102%
Activity [30]: 104%
Activity [31]: 96%
Activity [32]: 86%
Activity [33]: 91%
Compound: O=C1NC(=O)/C(=C/c2ccc(-c3ccc(F)cc3O)o2)S1
